Results pooled from the literature.
Compare with care: the assays were run in different laboratories.
KIT: Mast/stem cell growth factor receptor Kit (KIT, Homo sapiens, UniProt P10721)
KIT V559D: Mast/stem cell growth factor receptor Kit (KIT, Homo sapiens, UniProt P10721, V559D)
KIT D816V: Mast/stem cell growth factor receptor Kit (KIT, Homo sapiens, UniProt P10721, D816V)

| SMILES | target | test | setting | quantity | value |
| --- | --- | --- | --- | --- | --- |
| C#Cc1cnc(Nc2ccnc(CO)c2)nc1Nc1ccccc1S(C)(=O)=NC#N (stereo not drawn) | KIT | cell-free assay | 1 µM | remaining signal | 73% |
| C1=C/COCc2cc(ccc2OCCN2CCCC2)Nc2nccc(n2)-c2cccc(c2)COC/1 | KIT V559D | binding | 0.1 µM | remaining binding | 3.7% |
| CN1CCN(C(=O)c2ccc(NC(=O)Nc3ccc(N(C)c4ccnc(Nc5ccc(CS(C)(=O)=O)cc5)n4)cc3)cc2)CC1 | KIT D816V | binding | 1 µM | remaining binding | 23% |
| C=CC(=O)N1CCC([C@@H]2CCNc3c(C(N)=O)c(-c4ccc(Oc5ccccc5)cc4)nn32)CC1 | KIT | enzyme activity, inhibitor | 1 µM | inhibition | 17% |
| CCCCC(=O)Nc1ccc(-c2ccc3ncn(CCC)c(=O)c3c2)cn1 | Mast/stem cell growth factor receptor Kit, autoinhibited (KIT, Homo sapiens, UniProt P10721) | binding, competition with immobilised ligand | 0.5 µM | remaining binding | 97% |
| Cc1ccc(NC(=O)c2ccnc(C(F)(F)F)c2)cc1-c1cc(OCCO)nc(N2CCOCC2)c1 | Mast/stem cell growth factor receptor Kit (KIT, Homo sapiens, UniProt P10721, V559D/V654A) | binding | 1 µM | remaining binding | 91% |
| CC#CC(=O)N1CCC[C@H]1c1nc(-c2ccc(C(=O)Nc3ccccn3)cc2)c2c(N)nccn12 | Mast/stem cell growth factor receptor Kit (KIT, Homo sapiens, UniProt P10721, L576P) | enzyme activity, inhibitor | 1 µM | inhibition | 13% |
| C[C@H]1CC[C@H](n2c3cnccc3c3cnc(Nc4ccc5c(n4)CCN(C(=O)CO)C5)nc32)CC1 | KIT D816V | cell-free assay | 1 µM | remaining signal | 3.6% |
| CO[C@@H]1[C@H](N(C)C(=O)c2ccccc2)C[C@H]2O[C@]1(C)n1c3ccccc3c3c4c(c5c6ccccc6n2c5c31)C(=O)NC4 | Mast/stem cell growth factor receptor Kit (KIT, Homo sapiens, UniProt P10721, D816H) | enzyme activity, inhibitor | 1 µM | inhibition | 98% |
| N#Cc1ccc(NC(=O)Nc2ccccc2)cc1 | KIT | cell-free assay, competition with immobilised ligand | 25 µM | remaining binding | 49% |
| COc1ccc2oc(-c3ccc4nc(N)oc4c3)c/c(=N\c3ccccc3NC(=O)CCN)c2c1 | KIT | binding | 1 µM | remaining binding | 111% |
| COc1ccc2[nH]c3c4[nH]c5ccc(OC)cc5c4c4c(c3c2c1)C(=O)NC4=O | KIT V559D | binding | 1 µM | remaining binding | 9% |
